# MPTP inh: mitochondrial permeability transition pore inhibitors, primary screen, biochemical, isolated mouse mitochondria, absorbance; AID 602449, 2012; Ca2+ swelling absorbance, 30 min; inhibition, % at 10 µM; 1.4% of 360,000 active;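 active = inhibition of 50% or more, scaled per plate between neutral and stimulator controls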;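 also: 0% = DMSO wells given calcium and 100% = 1 mM EGTA wells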
# DAGLB inh: DAGLB lipase inhibitors, primary screen, biochemical, fluorescence, HTS. 0.059% of 340,000 active. inhibition, % at 5.17 µM. HEK293T DAGLB membrane lysate, EnzChek fluorogenic substrate; in the data active = inhibition above about 34%;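 also: 0% = enzyme with vehicle and 100% = wells lacking enzyme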
# TAAR1 ag: human TAAR1 agonists, primary screen, Fluo-8 calcium fluorescence, CHO RD-HGA16 cells | Trace amine-associated receptor 1 (Homo sapiens), Q96RJ0 | vehicle wells 0%, saturating PEA agonist 100% | activation, % at 3 µM | 0.99% of 360,000 active;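 active = activation above the mean activation of all test compounds in the run plus 3 SD, cut at about 38% in these data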
# Target sequence (Q96RJ0 whole entry, looked up): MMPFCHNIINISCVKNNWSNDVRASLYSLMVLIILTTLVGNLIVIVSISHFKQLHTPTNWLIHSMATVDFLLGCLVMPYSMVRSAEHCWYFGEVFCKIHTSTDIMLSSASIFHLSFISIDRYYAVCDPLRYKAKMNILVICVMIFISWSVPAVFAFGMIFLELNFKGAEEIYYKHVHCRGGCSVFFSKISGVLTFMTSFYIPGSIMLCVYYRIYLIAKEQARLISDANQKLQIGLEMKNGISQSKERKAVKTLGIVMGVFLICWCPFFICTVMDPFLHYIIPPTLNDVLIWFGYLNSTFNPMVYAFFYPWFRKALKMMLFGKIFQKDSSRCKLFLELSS
#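 Assay system – CHO-derived RD-HGA16 cells with stable Gα16 and human TAAR1 · Compound dosing – one-point dosing at 3 µM (nominal) · Incubation – 17-24 h seeding, 75 min 37 °C dye, 30 min RT · Measured by – kinetic Fluo-8 calcium fluorescence · Control set – DMSO vehicle as 0%, PEA at EC100 as 100% · Repeats – single well for each compound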
# GPR7 antagonist: GPR7 receptor antagonists, primary screen, cell-based, fluorescence, single concentration; Neuropeptides B/W receptor type 1 (Homo sapiens), P48145; GPR7-expressing cells, fluorescence antagonist assay; inhibition, % at 4.4 µM; 1.1% of 290,000 active; in the data active = inhibition above about 16%, passing the limit was not always enough;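 also: cells stimulated with the agonist NPW; 0% = agonist with vehicle and 100% = vehicle without agonist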
# Target sequence (P48145 whole entry, looked up): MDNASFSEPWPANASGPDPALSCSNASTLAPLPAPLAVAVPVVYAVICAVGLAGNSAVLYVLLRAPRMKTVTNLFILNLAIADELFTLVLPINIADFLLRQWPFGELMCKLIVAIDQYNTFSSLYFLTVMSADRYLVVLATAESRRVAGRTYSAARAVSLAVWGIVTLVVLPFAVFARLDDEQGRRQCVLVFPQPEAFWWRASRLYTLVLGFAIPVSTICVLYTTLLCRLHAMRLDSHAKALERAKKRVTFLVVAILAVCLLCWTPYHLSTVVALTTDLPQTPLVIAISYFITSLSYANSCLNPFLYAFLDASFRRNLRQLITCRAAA
# TAAR1 antag: human TAAR1 antagonists, primary screen, Fluo-8 calcium fluorescence, CHO RD-HGA16 cells; antagonist; Trace amine-associated receptor 1 (Homo sapiens), Q96RJ0; inhibition, % at 3 µM; AID 624466, 2012; 1.5% of 360,000 active;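 active = inhibition above a per-plate cutoff, the mean inhibition of test compounds on that plate plus 3 SD, cut at about 49% in these data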;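 also: 0% = DMSO plus EC80 beta-PEA response and 100% = DMSO alone without agonist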
#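 Test system: CHO RD-HGA16 cells bearing hTAAR1 | Reagent: β-PEA, EC80 | Compound dosing: 3 µM, single point | Schedule: Dye loading 75 min at 37 °C, then 30 min room temperature | Signal: Calcium fluorescence with Fluo-8 | Evaluation: Percent inhibition of PEA-evoked calcium signal, max/basal emission ratio | Control set: DMSO-only wells and EC80 β-PEA-stimulated wells | Repeats: Singlicate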
# * = called active by the depositor; · = no result given. Only some compounds are listed: those with a hit (about 4% of all), similar ones and a draw of the others.
SMILES,MPTP inh,DAGLB inh,TAAR1 ag,GPR7 antagonist,TAAR1 antag
CC(C)=CCc1c(O)ccc(C(=O)Cc2ccccc2)c1O,6.6,-5.4,40.0*,-0.1,25.6
CCOc1ccc(S(=O)(=O)Nc2ccc(C(=O)N3CC(C)OC(C)C3)cc2)cc1 (centres undefined),-0.7,1.2,56.7*,·,25.5
OCc1cccc(-c2cnc3c(Nc4cccc(OC(F)(F)C(F)F)c4)nccn23)c1,1.5,·,4.7,·,59.9*
CN1OC[C@@H]2CN[C@H](c3ccc(-c4cc5ccccc5o4)cc3)C[C@@H]21,-2.6,2.5,·,·,·
COc1cc(NC(=O)C2CSC3(C)CCC(=O)N23)c(OC)cc1Cl (centres undefined),-1.6,-0.6,0.9,·,7.0
O=C(NCC(c1ccco1)N1CCc2ccccc2C1)c1ccccc1 (centres undefined),-3.5,-4.7,2.7,·,-16.6
Cc1ccc2nc(-c3ccc(C#N)cc3)c(Cc3cccc(F)c3)n2c1,·,·,-0.2,·,13.8
COc1ccc(-n2nc(C(=O)NCC(=O)N(C)Cc3ccccc3)c3ccccc3c2=O)cc1OC,0.9,0.9,9.3,-6.1,48.7*
Cc1ccsc1/C=N/NC(=O)c1nnn(-c2nonc2N)c1CN(C)c1ccccc1,-0.4,3.0,6.7,-13.0,48.9*
O=C(Nc1cccc(C(F)(F)F)c1)c1ccc(Cn2cc(Br)cn2)o1,23.1,-4.6,56.9*,16.2,53.6*
COC(=O)C1=C(C)NC(C)=C(C(=O)OCCN(C)Cc2ccccc2)C1c1cccc([N+](=O)[O-])c1 (centres undefined),0.2,-2.4,-0.7,-3.5,48.6*
CCCCN1C(=O)C(CC(=O)NCc2cccc3ccccc23)CC(C(=O)N2CCCCCC2)=C1C (centres undefined),-0.4,·,0.9,·,-12.3
c1ccc(Cc2cnc(N3CCN(Cc4csc5ccccc45)CC3)nc2)cc1,·,·,1.9,·,-12.3
c1ccc(C[C@H]2CN=C(Nc3ccccc3)N2CC2CCCCCC2)cc1,1.1,-0.7,29.6,·,13.4
CCOC(=O)C1CCCN(C(=O)CNC(=O)c2nn(-c3ccc(OC)c(Cl)c3)c(=O)c3ccccc23)C1 (centres undefined),-1.1,1.4,37.9*,-8.4,50.9*
CCSc1nnc(-c2cccc(S(=O)(=O)N(C)C)c2)n1-c1cc(OC)ccc1OC,-1.1,-2.6,14.0,13.6,-5.6
CC1CCC(C(C)C)C(OCC(O)CN2CCOCC2)C1 (centres undefined),-0.4,2.5,6.5,-4.3,-3.5
CCOC(=O)C1CCN(CC(=O)Nc2c(C(=O)OC)[nH]c3ccc(Cl)cc23)CC1,-0.4,-1.4,8.3,18.0*,44.7
Cc1ccc(NC(=O)COc2ccccc2C#N)cc1S(=O)(=O)N1CCCCCC1,1.1,-2.1,8.2,·,51.7*
CCOC(=O)c1ccc(NC(=O)Oc2ccccc2)cc1,0.9,-11.7,5.0,-4.8,5.5
O=C(c1ccccc1Cl)N1CCSCCS1(=O)=O,·,·,6.3,·,-0.9
CCOc1ccc(N=C2NC(=O)S/C2=C\c2ccc(N(C)C)cc2)cc1,27.4,1.7,24.1,3.2,56.6*
COc1ccc(C(=S)N2CCN(c3cccc(Cl)c3)CC2)c(OC)c1,-1.9,-3.0,-0.9,28.1*,5.2
CC(=O)C1=C(C)N(CC(C)C)C(=S)NC1c1cccc(Cl)c1 (centres undefined),·,·,-2.9,·,18.9
CCOC(=O)C1CCCN(C(=O)c2ccc(-c3ccc([N+](=O)[O-])cc3)o2)C1 (centres undefined),-2.1,1.3,49.1*,·,36.8
SMILES,MPTP inh,DAGLB inh,TAAR1 ag,GPR7 antagonist,TAAR1 antag
O=C(c1ccc(Cl)c(S(=O)(=O)N2CCc3ccccc32)c1)N1CCN(c2ccccc2O)CC1,0.6,2.6,21.6,·,60.6*
Cc1cccc(C)c1-n1nnnc1C1(C)CCC(=O)N1Cc1cccs1 (centres undefined),-0.1,·,-0.6,·,19.4
CCn1c2c(c(=N)c3c1CCC3)CCCC2,2.1,·,0.9,-6.5,6.3
O=C1NC(c2ccccc2)(c2ccccc2)C(=O)N1CNc1ccccn1,·,·,0.3,·,-9.4
Nn1c(SCC(=O)Nc2ccc3c(c2)OCCO3)nnc1C(F)(F)F,2.3,-2.9,0.4,13.9*,2.2
C[C@@H]1CCCCO[C@H](CN(C)C(=O)Cc2ccccc2)[C@@H](C)CN([C@H](C)CO)C(=O)c2cc(NC(=O)Nc3ccccc3)ccc2O1,0.1,-5.3,1.4,·,-2.1
COc1cccc(C(CC2=CCCCC2)NC(=O)C(F)(F)F)c1 (centres undefined),·,·,2.0,·,2.1
O=C(Nc1nc(-c2ccc(S(=O)(=O)N3CCCC3)cc2)cs1)C1COc2ccccc2O1 (centres undefined),-0.4,-9.6,23.2,2.3,56.6*
O=C(NNC(=S)NC(=O)c1cccc([N+](=O)[O-])c1)c1ccc(O)cc1,2.4,-2.2,-1.6,5.1,0.8
O=C(CN1CCOCC1)Nc1scc2c1c(=O)oc1ccccc12,3.3,·,16.2,-5.7,53.2*
C[C@]12CCC3c4ccc(O)cc4CCC3C1CC/C2=N\N (some centres undefined),5.2,-1.9,7.5,·,-40.5
CCOC(=O)CS(=O)(=O)c1nc(-c2ccccc2)cc(C(F)(F)F)n1,-4.1,-7.9,6.9,38.6*,29.0
Nc1nonc1C(=O)NCCNCc1ccccc1,1.1,3.0,-0.8,2.5,-6.2
CCOC(=O)c1c(CCl)nc2ccccc2c1-c1ccccc1,3.1,-2.2,2.8,-15.5,-36.3
COc1ccc(OC)c(-c2cc(C3CCN(c4cc(Cl)nc(N)n4)CC3)[nH]n2)c1,24.2,2.1,22.8,-11.8,55.9*
CCOC(=O)C(Cc1ccc(NC(=O)/C(=C/c2ccc(OC(C)=O)cc2)NC(C)=O)cc1)N1C(=O)c2ccccc2C1=O (centres undefined),-0.4,1.8,11.0,-1.9,48.8*
COc1ccccc1NS(=O)(=O)c1cc(NC(=O)CNC(=O)c2ccccc2)ccc1C,0.8,0.8,5.1,-0.2,-14.9
Cc1ccc(N2CC(C(=O)Nc3nc4ccc(S(C)(=O)=O)cc4s3)CC2=O)cc1 (centres undefined),0.0,4.0,0.9,8.9,6.5
CC1=C(C(=O)Nc2ccc(Cl)cc2)C(c2cccs2)n2nnnc2N1 (centres undefined),0.3,1.1,19.6,20.1*,2.6
CCN(CC)CCN(C(=O)C1=COCCO1)c1nc2cc(C)cc(C)c2s1,3.9,-4.4,4.0,10.9,-13.0
Cc1nn(C)c(C)c1/C=N/N=C1\CCC2C3CCc4cc(O)ccc4C3CCC12C (centres undefined),1.2,-3.0,13.6,11.9,62.8*
CC(C)n1c(SCC(=O)Nc2nc3c(s2)CCCC3)nc2c1c(=O)n(C)c(=O)n2C,-0.2,1.9,24.7,-12.0,56.5*
C=CCN(c1ccccc1OC)S(=O)(=O)c1cccc(C(=O)OCC(=O)c2c(N)n(C)c(=O)n(C)c2=O)c1,2.3,2.1,8.6,·,51.7*
O=C(c1ccco1)c1cn(CC(=O)N2CCCc3ccccc32)c2ccccc12,12.0,-5.4,8.8,18.6*,23.6
O=C(Nn1c(O)c(C=C2N=c3ccccc3=N2)sc1=S)c1cccc(Cl)c1,1.3,6.7,30.6,-4.0,52.2*
CN(Cc1cnn(-c2ccc(F)cc2)c1)C(=O)[C@H]1O[C@@H](n2ccc(=O)[nH]c2=O)[C@H](O)[C@@H]1O,-0.3,·,0.7,·,-10.7
O=C(Nc1nncs1)Oc1ccccc1,-4.0,-2.1,10.0,-4.6,-7.3
Cc1cc(C(C)(C)C)c(OC(=O)[C@@H]2OC(c3ccccc3)=C[C@H]2c2ccccc2)c(C(C)(C)C)c1,-1.4,4.3,6.0,·,8.2

# Source: PubChem
